From ChEMBL document CHEMBL1157567, “Design, synthesis, and evaluation of 2-methyl- and 2-amino-N-aryl-4,5-dihydrothiazolo[4,5-h]quinazolin-8-amines as ring-constrained 2-anilino-4-(thiazol-5-yl)pyrimidine cyclin-dependent kinase inhibitors” (J Med Chem, 2010)
Activity calls are given as the source filed them. The rule behind the calls is not given here.

Legend:
[1] = biological target: Cyclin-dependent kinase 2/cyclin E1 (Homo sapiens, UniProt P24941); assay: inhibition of CDK2/Cyclin E; format: protein-complex assay
Summary of the method: (§1)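 Kinase activity measured over 10-point dose-response curves to give IC50; apparent Ki derived from IC50 using the ATP Km of each kinase.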

CDK9/cyclin T1 = CDK9/cyclin T1 (Homo sapiens, UniProt P50750); assay: inhibition of CDK9/CyclinT1; format: protein-complex assay; summary of the method: as §1
[2] = biological target: Cyclin-dependent kinase 1/cyclin B1 (Homo sapiens, UniProt P06493); assay: inhibition of CDK1/Cyclin B; format: protein-complex assay; summary of the method: as §1
[3] = biological target: Cyclin-dependent kinase 7/ cyclin H (Homo sapiens, UniProt P50613); assay: inhibition of CDK7/Cyclin H/MAT1; format: protein-complex assay; summary of the method: as §1
[4] = biological target: Cyclin-dependent kinase 4/cyclin D1 (Homo sapiens, UniProt P11802); assay: inhibition of CDK4/Cyclin D1; format: protein-complex assay; summary of the method: as §1
[5] = biological target: T1, Cyclin-dependent kinase (Homo sapiens) (UniProt P06493+P11802+P24941+Q00535+Q00534+P50613+Q00526+Q00536+Q07002+P49336+Q00537+P21127+Q96Q40+Q9BWU1+O94921+P50750+Q15131+Q14004+Q8IZL9+Q9NYV4); assay: Inhibition of CDK in human A2780 cells assessed as reduction of RNAP2 phosphorylation at Ser5 site at 5 uM after 6 hrs by Western bloting; format: cell-based
Summary of the method: (§2)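 Total cell lysate protein (10 µg) resolved on reducing 4-12% gradient SDS-PAGE after 6 h treatment at 5 µM; probed for RNAP-II phospho-Ser2 and phospho-Ser5 CTD alongside total RNAP-II.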

WI-38 [6] = assay: Induction of apoptosis in human WI38 cells assessed as caspase 3/7 activity at 2.5 uM after 24 hrs […]; format: functional, cell-based
Summary of the method: (§3)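 Caspase-3/7 luminescent assay: 10 000 cells seeded per well, treated 24 h; detection reagent added directly at equal volume to medium, read after further 30 min at room temperature.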

WI-38 [7] = assay: Induction of apoptosis in human WI38 cells assessed as TUNEL-positive cells at 5 uM after 24 hrs by TUNEL assay-based flow cytometric analysis; format: functional
Summary of the method: (§4)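 Cells exposed 24 h to 5 µM compound or assay diluent alone; TUNEL labelling with flow cytometry, 10 000 cells collected; apoptotic (TUNEL-positive) fraction gated against DNA-content cell cycle stage.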

SAOS-2 = assay: Antiproliferative activity against human Saos2 cells after 72 hrs by MTT assay; format: functional, cell-based; settings: SAOS-2, 72 h
Summary of the method: (§5)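 MTT (thiazolyl blue tetrazolium) colorimetric viability read-out after 72 h continuous exposure of cultured cells to test compound.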

A2780 [8] = assay: Induction of apoptosis in human A2780 cells assessed as TUNEL-positive cells at 5 uM after 24 hrs by TUNEL assay-based flow cytometric analysis; format: functional; summary of the method: as §4
[9] = biological target: T1, Cyclin-dependent kinase (Homo sapiens); assay: Inhibition of CDK in human A2780 cells assessed as reduction of pRb levels at 5 uM after 6 hrs by Western bloting; format: cell-based
[10] = biological target: T1, Cyclin-dependent kinase (Homo sapiens); assay: Inhibition of CDK in human A2780 cells assessed as increase in p53 levels at 5 uM after 6 hrs by Western bloting; format: cell-based
HeLa = assay: Antiproliferative activity against human HeLa cells after 72 hrs by MTT assay; format: functional, cell-based; summary of the method: as §5
[11] = biological target: T1, Cyclin-dependent kinase (Homo sapiens); assay: Inhibition of CDK in human A2780 cells assessed as reduction of RNAP2 phosphorylation at Ser2 site at 5 uM after 6 hrs by Western bloting; format: cell-based; summary of the method: as §2
A2780 [12] = assay: Induction of apoptosis in human A2780 cells assessed as caspase 3/7 activity at 2.5 uM after 24 hrs […]; format: functional, cell-based; summary of the method: as §3
MCF7 = assay: Antiproliferative activity against human MCF7 cells after 72 hrs by MTT assay; format: functional, cell-based; settings: MCF7, 72 h; summary of the method: as §5
A549 = assay: Antiproliferative activity against human A549 cells after 72 hrs by MTT assay; format: functional, cell-based; settings: A549, 72 h; summary of the method: as §5
HT-29 = assay: Antiproliferative activity against human HT-29 cells after 72 hrs by MTT assay; format: functional, cell-based; settings: HT-29, 72 h; summary of the method: as §5

Chain of Cyclin-dependent kinase 4/cyclin D1 (P11802 whole entry): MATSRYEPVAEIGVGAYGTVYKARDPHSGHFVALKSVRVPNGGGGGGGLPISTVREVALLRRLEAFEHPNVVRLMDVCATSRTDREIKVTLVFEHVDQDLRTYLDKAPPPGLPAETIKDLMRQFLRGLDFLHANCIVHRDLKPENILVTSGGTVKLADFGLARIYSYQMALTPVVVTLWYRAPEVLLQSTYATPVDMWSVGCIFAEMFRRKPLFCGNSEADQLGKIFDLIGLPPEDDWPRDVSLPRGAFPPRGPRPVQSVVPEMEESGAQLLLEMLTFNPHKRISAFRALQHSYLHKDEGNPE
Chain of Cyclin-dependent kinase 4/cyclin D1 (P24385 whole entry, further chain): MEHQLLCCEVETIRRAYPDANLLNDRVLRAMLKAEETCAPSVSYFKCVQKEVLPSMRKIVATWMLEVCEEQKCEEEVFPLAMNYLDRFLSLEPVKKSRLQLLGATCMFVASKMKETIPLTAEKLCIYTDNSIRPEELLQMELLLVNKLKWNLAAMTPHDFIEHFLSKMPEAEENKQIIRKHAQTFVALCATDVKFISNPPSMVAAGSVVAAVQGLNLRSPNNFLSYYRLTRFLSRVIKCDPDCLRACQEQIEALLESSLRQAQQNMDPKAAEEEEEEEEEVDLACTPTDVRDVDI
Chain of Cyclin-dependent kinase 7/ cyclin H (P51946 whole entry): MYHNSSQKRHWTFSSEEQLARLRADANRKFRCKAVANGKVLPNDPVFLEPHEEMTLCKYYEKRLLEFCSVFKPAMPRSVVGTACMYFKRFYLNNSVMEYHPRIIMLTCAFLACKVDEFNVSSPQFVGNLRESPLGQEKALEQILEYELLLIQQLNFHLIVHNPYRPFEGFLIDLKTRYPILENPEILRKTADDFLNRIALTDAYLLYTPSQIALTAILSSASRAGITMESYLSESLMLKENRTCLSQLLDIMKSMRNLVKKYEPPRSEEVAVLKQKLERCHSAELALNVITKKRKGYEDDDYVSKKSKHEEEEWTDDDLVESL
Chain of Cyclin-dependent kinase 7/ cyclin H (P50613 whole entry): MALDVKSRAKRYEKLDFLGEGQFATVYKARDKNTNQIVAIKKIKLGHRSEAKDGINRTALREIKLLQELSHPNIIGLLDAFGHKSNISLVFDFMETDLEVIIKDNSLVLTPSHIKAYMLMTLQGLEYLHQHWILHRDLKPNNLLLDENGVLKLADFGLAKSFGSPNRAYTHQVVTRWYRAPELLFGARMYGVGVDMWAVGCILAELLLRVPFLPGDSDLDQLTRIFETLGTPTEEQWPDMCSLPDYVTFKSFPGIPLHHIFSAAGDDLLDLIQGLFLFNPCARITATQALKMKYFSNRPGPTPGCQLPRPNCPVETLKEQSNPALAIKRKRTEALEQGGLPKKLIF
Chain of Cyclin-dependent kinase 1/cyclin B1 (P06493 whole entry): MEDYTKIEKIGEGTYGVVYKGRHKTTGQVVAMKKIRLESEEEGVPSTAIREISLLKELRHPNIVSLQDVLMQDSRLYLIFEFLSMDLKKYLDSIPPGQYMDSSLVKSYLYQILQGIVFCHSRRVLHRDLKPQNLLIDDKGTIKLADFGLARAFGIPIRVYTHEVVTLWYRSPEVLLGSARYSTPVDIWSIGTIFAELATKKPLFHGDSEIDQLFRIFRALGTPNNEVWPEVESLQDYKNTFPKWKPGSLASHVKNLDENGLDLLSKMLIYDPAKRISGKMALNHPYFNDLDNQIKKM
Chain of Cyclin-dependent kinase 1/cyclin B1 (P14635 whole entry, further chain): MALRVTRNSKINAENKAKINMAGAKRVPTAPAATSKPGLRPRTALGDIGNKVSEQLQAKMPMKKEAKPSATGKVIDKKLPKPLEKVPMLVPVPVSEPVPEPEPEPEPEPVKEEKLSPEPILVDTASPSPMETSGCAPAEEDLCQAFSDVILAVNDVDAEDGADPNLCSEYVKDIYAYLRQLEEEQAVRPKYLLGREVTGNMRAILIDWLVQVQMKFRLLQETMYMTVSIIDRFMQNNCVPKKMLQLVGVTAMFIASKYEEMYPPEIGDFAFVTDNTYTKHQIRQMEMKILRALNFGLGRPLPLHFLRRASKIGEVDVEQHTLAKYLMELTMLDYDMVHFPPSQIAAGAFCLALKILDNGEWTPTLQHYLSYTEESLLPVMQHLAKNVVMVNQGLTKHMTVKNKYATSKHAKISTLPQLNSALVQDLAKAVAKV
Chain of CDK9/cyclin T1 (O60563 whole entry): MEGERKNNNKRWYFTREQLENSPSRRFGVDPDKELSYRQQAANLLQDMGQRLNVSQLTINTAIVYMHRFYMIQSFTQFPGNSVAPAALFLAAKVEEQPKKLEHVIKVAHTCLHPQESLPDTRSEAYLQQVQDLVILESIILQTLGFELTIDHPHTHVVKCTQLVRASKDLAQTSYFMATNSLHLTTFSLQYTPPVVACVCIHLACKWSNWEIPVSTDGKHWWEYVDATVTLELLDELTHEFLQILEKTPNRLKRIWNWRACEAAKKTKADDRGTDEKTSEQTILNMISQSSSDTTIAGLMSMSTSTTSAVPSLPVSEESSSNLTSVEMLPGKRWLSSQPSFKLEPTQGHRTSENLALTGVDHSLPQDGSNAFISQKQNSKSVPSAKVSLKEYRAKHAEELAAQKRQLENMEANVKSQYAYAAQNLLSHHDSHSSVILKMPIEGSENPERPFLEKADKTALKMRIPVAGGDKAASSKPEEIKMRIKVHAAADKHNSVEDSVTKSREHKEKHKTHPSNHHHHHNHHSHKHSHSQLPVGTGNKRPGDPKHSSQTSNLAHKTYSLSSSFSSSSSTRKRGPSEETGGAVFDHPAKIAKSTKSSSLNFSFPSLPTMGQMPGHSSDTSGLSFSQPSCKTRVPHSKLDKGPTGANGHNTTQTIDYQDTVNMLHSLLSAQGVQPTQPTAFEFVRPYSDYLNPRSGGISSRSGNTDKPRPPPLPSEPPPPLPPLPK
Chain of CDK9/cyclin T1 (P50750 whole entry): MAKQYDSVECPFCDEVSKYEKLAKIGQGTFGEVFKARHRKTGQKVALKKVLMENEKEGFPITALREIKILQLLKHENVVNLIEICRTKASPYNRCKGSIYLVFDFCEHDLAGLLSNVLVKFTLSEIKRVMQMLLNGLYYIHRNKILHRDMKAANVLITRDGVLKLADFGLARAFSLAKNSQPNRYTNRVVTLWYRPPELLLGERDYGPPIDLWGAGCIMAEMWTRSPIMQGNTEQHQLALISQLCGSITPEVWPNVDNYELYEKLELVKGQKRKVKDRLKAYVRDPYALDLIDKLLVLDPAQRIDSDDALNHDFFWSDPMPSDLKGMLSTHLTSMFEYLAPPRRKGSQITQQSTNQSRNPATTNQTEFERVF

Row | SMILES | Ki [1] [µM] | Ki (CDK9/cyclin T1) [µM] | Ki [2] [µM] | Ki [3] [µM] | Ki [4] [µM] | other results
1 | Nc1nc2c(s1)-c1nc(Nc3cccc([N+](=O)[O-])c3)ncc1CC2 | 0.001 | 0.003 | 0.018 | 0.14 | 0.13 | –
2 | Cc1nc2c(s1)-c1nc(Nc3cccc(O)c3)ncc1CC2 | 0.011 | 0.032 | 0.36 | 0.053 | 0.58 | –
3 | COc1ccc(Nc2ncc3c(n2)-c2sc(C)nc2CC3)cn1 | 0.049 | 1 | 0.078 | 1.1 | 0.12 | –
4 | Cc1nc2c(s1)-c1nc(Nc3cccc([N+](=O)[O-])c3)ncc1CC2 | 0.023 | 0.002 | 0.32 | 0.79 | 2 | Activity [5]: Active; Activity (WI-38 [6]): inactive; Activity (WI-38 [7]): 0.7%; IC50 (SAOS-2): 1.2 µM; Activity (A2780 [8]): 20%; Activity [9]: Active; Activity [10]: Active; IC50 (HeLa): 1.1 µM; Activity [11]: Active; Activity (A2780 [12]): Active; IC50 (MCF7): 1.7 µM; IC50 (A549): 0.69 µM; IC50 (HT-29): 1.4 µM
5 | Cc1nc2c(s1)-c1nc(N)ncc1CC2 | > 10 | > 10 | > 10 | > 10 | > 10 | –
6 | Cc1nc2c(s1)-c1nc(Nc3ccc(O)cc3)ncc1CC2 | 0.001 | 0.49 | 0.2 | 0.3 | 0.54 | –
7 | Cc1nc2c(s1)-c1nc(Nc3ccc(N4CCOCC4)cc3)ncc1CC2 | 0.2 | 0.64 | 15 | 1 | > 10 | –
8 | Nc1nc2c(s1)-c1nc(Nc3ccccc3)ncc1CC2 | 0.088 | 0.11 | 0.63 | 1.2 | 0.33 | –
9 | Cc1nc2ccc3cnc(N(C)c4cccc([N+](=O)[O-])c4)nc3c2s1 | 1.6 | > 10 | 7.5 | > 10 | > 10 | –
10 | Cc1nc2ccc3cnc(Nc4ccccc4)nc3c2s1 | 0.024 | > 10 | 1.7 | > 10 | 2.7 | –
11 | Cc1nc2c(s1)-c1nc(Nc3ccc(N(C)C)cc3)ncc1CC2 | 0.01 | 0.64 | 2.5 | 0.06 | 0.037 | –
12 | Cc1nc2c(s1)-c1nc(Nc3ccc(C(F)(F)F)cc3)ncc1CC2 | 0.16 | 1.9 | 0.96 | > 10 | 4.9 | –
13 | Cc1nc2c(s1)-c1nc(Nc3ccc(Cl)nc3)ncc1CC2 | 0.025 | 1.2 | 0.019 | 1.4 | 0.04 | –
14 | Cc1nc2c(s1)-c1nc(N(C)c3cccc([N+](=O)[O-])c3)ncc1CC2 | 0.59 | 12 | 2.7 | 1.8 | > 10 | –
15 | CN(C)c1ccc(Nc2ncc3c(n2)-c2sc(N)nc2CC3)cc1 | 0.031 | 0.16 | 0.098 | 0.5 | 0.47 | –
16 | Cc1nc2c(s1)-c1nc(Nc3ccc([N+](=O)[O-])cc3)ncc1CC2 | 0.13 | 0.14 | 0.31 | 4.8 | > 10 | –
17 | Cc1nc2c(s1)-c1nc(Nc3ccccc3)ncc1CC2 | 0.001 | 0.26 | 0.75 | 2.2 | 0.9 | –
18 | COC(=O)c1ccc(Nc2ncc3c(n2)-c2sc(C)nc2CC3)cc1 | 0.92 | 0.67 | 0.7 | 6.3 | 2.4 | –
